Source: PubChem BioAssay
An excerpt weighted towards active compounds, which were near 2.3% of everything screened.
TRPC4 inh: inhibitors of mouse TRPC4 channel; Q9QUQ5; B-score at 10 µM; 0.39% of 300,000 active; HEK293 TRPC4beta/mu-opioid, DAMGO-evoked Fluo4 calcium flux; hits give low values;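 active = B-score over 3 SD under the library average, no early fluorescence shift, positive overall ratio signal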
Target sequence (Q9QUQ5 whole entry, looked up): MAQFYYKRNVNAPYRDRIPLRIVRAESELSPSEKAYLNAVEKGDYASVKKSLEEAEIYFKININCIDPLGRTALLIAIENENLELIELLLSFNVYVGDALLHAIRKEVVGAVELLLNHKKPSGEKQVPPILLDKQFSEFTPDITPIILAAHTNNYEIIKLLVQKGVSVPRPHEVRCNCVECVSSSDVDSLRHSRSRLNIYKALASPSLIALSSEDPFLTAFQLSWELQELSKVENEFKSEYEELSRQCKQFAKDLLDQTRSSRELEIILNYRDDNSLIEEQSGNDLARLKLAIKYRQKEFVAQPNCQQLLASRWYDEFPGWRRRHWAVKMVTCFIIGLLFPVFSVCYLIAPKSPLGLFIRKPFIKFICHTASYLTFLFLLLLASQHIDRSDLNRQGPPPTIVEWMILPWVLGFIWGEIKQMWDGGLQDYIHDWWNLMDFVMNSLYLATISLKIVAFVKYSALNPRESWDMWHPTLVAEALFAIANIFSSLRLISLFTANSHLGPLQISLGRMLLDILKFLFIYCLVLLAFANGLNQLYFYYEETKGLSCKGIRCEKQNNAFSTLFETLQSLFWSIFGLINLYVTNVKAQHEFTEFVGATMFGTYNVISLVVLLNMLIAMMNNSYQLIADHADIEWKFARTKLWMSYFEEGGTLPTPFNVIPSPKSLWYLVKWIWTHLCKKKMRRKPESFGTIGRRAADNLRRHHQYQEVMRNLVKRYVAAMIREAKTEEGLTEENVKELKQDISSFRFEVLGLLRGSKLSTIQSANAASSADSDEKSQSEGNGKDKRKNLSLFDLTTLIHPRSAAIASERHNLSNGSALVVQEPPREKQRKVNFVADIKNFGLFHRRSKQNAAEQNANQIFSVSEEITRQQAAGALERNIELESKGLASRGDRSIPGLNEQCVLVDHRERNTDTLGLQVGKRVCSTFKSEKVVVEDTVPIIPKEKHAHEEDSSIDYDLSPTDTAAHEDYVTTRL
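material = TRPC4beta/mu-opioid receptor HEK293 cell line | probe or stimulus = sequential submaximal and maximal DAMGO stimulation | compound dosing = one concentration per compound | measured by = Fluo4 Ca2+ flux fluorescence | evaluation = integrated fluorescence ratio relative to baseline, converted to per-well B score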
TRPC6 activator: mouse TRPC6 channel activation; B-score at 10 µM; AID 2550; Q61143; 0.13% of 310,000 active; HEK293-TRPC6 membrane potential dye fluorescence; hits give high values;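 active = B-score of the integrated fluorescence ratio above library mean plus 3 SD, and starting fluorescence ratio within library mean plus 5 SD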;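 note: higher score means more depolarization so channel activation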
TRPC6 inhibitor: blocks the mouse TRPC6 cation channel. Q61143. HEK293-TRPC6, membrane potential dye, ACh-evoked depolarization; hits give low values. B-score at 10 µM. 1.1% of 310,000 active. AID 2553;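 active = B-score under library mean minus 3 SD, initial fluorescence not abnormally high, positive integrated signal ratio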;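 note: B-score derived from integrated fluorescence ratio over the kinetic read; more negative B-score means stronger inhibition of depolarization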
TRPC4 PAM: TRPC4 (mouse) allosteric potentiation. AID 2227. HEK293 TRPC4beta/mu-opioid, DAMGO EC20, Fluo-4 Ca2+ flux; hits give high values. 0.42% of 310,000 active. B-score at 10 µM;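 active = B-score of calcium response area above 5 SD of library B-scores, with initial fluorescence ratio within 5 SD of library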;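 note: B-score of integrated fluorescence ratio over time as area under calcium response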
TRPC4 agonist: activators of mouse TRPC4 channel; HEK293 TRPC4beta/mu-opioid, Fluo4 calcium fluorescence; hits give high values; 0.49% of 310,000 active; B-score at 10 µM; Q9QUQ5;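 active = B-score above 5 SD of library B-scores, and initial fluorescence ratio not above library mean plus 5 SD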;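 note: positive B-score marks a calcium rise read as TRPC4 activation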
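Assay system: HEK293 cells stably co-expressing mouse TRPC4beta and mu-opioid receptor / Timing: Fluo4 dye loading 45 min at room temperature, 110 s recording / Signal: Fluo4 calcium-sensitive dye fluorescence, kinetic, 1 Hz baseline / Read-out: integrated baseline-normalised fluorescence ratio, converted to per-well B score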
TRPC4 sel inh 2: mouse TRPC4 off-target activity of TRPC6 inhibitors, second screen. shares compounds with TRPC6 inhibitor. inhibition, % at 10 µM. HEK293 TRPC4/MOR, membrane potential dye fluorescence; channel activated by saturating DAMGO dose. 42% of 920 active. AID 2776;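 active = compounds whose fluorescence signal differed from control wells by over 3 SD, either direction, in both duplicate plates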
TRPC4 spec: mouse TRPC4 off-target activity of TRPC6 inhibitors; shares compounds with TRPC6 inhibitor; HEK293 TRPC4/mu-opioid, membrane potential fluorescence; activity change, negative = inhibition, % at 10 µM; 61% of 920 active; AID 2777;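 active = rise or fall in signal beyond 3 SD of buffer-only wells in both replicate plates, either sign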;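 note: integrated kinetic ratio of fluorescence range over baseline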
HEK293 MPD ctr 2-1: second check of TRPC6 inhibitor effects in parental HEK293 cells; shares compounds with TRPC6 inhibitor; parental HEK293 membrane potential dye fluorescence; maximal acetylcholine challenge after compound addition; signal change vs control, % at 10 µM; 31% of 920 active; AID 2779;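 active = membrane potential signal moving either way by over 3 SD of the maximum-effect control, in both duplicate plates, meaning non-specific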
HEK293 MPD ctr-1: checks TRPC6 inhibitor effects in parental HEK293 cells | 60% of 920 active | parental HEK293 membrane potential dye fluorescence | shares compounds with TRPC6 inhibitor | membrane potential signal change, % at 10 µM | AID 2780;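 active = membrane potential signal shifting up or down by more than 3 SD of buffer-only wells, on both duplicate plates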
HEK293 MPD ctr-2: counter-screen for TRPC6 modulators: effect in parental HEK293 cells; shares compounds with TRPC6 inhibitor; membrane potential dye fluorescence; membrane potential signal change, % at 10 µM; 51% of 2,400 active; AID 488924;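 active = membrane potential signal moves up or down beyond 5 SD from buffer-only wells, on both duplicate plates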
HEK293 MPD ctr 2-2: second check of TRPC6 modulator effects in parental HEK293 cells. shares compounds with TRPC6 inhibitor. 14% of 2,400 active. membrane potential dye fluorescence; after compound, maximal acetylcholine stimulation. inhibition, % at 10 µM;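 active = membrane potential signal drops by more than 5 SD from the mean control signal, in both duplicate plates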;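 note: plate controls were acetylcholine ECmax control wells for no effect and buffer only wells for full effect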
TRPC4/MOR mod: selectivity of TRPC6 modulators against mouse TRPC4. shares compounds with TRPC6 inhibitor. HEK293 TRPC4/mu-opioid, membrane potential fluorescence. percent change from control (negative = decrease, positive = increase), % at 10 µM. 69% of 2,400 active. AID 488927;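 active = membrane potential signal moved up or down beyond 5 SD of buffer control wells, in both duplicate plates, actives on both sides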;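 note: plate controls were assay buffer wells for no effect and DAMGO maximal-effect wells for full effect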
TRPC4/MOR inh 2: second selectivity test of TRPC6 modulators against mouse TRPC4. shares compounds with TRPC6 inhibitor. HEK293 TRPC4/mu-opioid, membrane potential dye fluorescence; stimulated with maximal-effect DAMGO. inhibition, % at 10 µM. 55% of 2,400 active. AID 488928;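 active = drop in membrane potential signal beyond 5 SD of the control wells in both duplicate plates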;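 note: TRPC4 counter screen for TRPC6 hits run under conditions tuned for TRPC6 not TRPC4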
TRPC6 block conf: mouse TRPC6 inhibitor confirmation | shares compounds with TRPC6 inhibitor | HEK293-TRPC6, membrane potential dye, ACh-evoked depolarization | inhibition, % at 10 µM | 43% of 3,300 active;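 active = fluorescence ratio falls more than 5 SD below the full-stimulation control mean, in both duplicate runs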;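 note: integrated fluorescence ratio of peak minus minimum over baseline after agonist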
TRPC6 act conf: mouse TRPC6 activator confirmation; HEK293-TRPC6 membrane potential dye fluorescence, FDSS; 11% of 2,800 active; shares compounds with TRPC6 inhibitor; activation, % at 10 µM;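 active = ratio signal rise beyond 5 SD above unstimulated control wells' mean, seen in both duplicate runs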;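 note: plate controls were buffer EC0 wells for no effect and acetylcholine ECmax response for full effect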
* = called active by the depositor; ! = not active in a repeat.

For O=C(NC1CCCCCC1)C(=S)NC1CCCCC1 the results were TRPC4 inh inactive, TRPC6 activator inactive, TRPC6 inhibitor inactive, TRPC4 PAM inactive and TRPC4 agonist inactive.
`C=CCSC(=S)NC1CCS(=O)(=O)C1` (configuration not stated) gave TRPC4 inh inactive, TRPC6 activator inactive, TRPC6 inhibitor inactive, TRPC4 PAM inactive and TRPC4 agonist inactive.
For CCCOc1cccc(C(=O)Nc2ccc3c(c2)OCCO3)c1 the results were TRPC4 inh inactive, TRPC6 activator inactive, TRPC6 inhibitor inactive, TRPC4 PAM inactive and TRPC4 agonist inactive.
`c1ccc(-c2nc(-c3ccccn3)nc(-c3ccccn3)n2)nc1` gave TRPC4 inh inactive, TRPC6 activator inactive, TRPC6 inhibitor -6.7*, TRPC4 PAM inactive, TRPC4 agonist inactive, TRPC4 sel inh 2 inactive, TRPC4 spec -19%*, HEK293 MPD ctr 2-1 4.0%*, HEK293 MPD ctr-1 -266%*, TRPC6 block conf inactive and TRPC6 act conf inactive.
For CCn1c(SCC(=O)Nc2ccc(C)cc2)nc2sc3c(c2c1=O)CCN(C)C3 the results were TRPC4 inh inactive, TRPC6 activator inactive, TRPC6 inhibitor inactive, TRPC4 PAM inactive and TRPC4 agonist inactive.
COCCNC(=O)c1cc2c(=O)n3cccc(C)c3nc2n(Cc2ccncc2)c1=N was read as TRPC4 inh inactive, TRPC6 activator inactive, TRPC6 inhibitor -11*, TRPC4 PAM inactive, TRPC4 agonist inactive, TRPC4 sel inh 2 78%*, TRPC4 spec -11%*, HEK293 MPD ctr 2-1 -118%*, HEK293 MPD ctr-1 -230%*, TRPC6 block conf inactive and TRPC6 act conf inactive.
`N#CCCn1cc(C(=O)Nc2ccccn2)c(-c2ccccc2)n1` gave TRPC4 inh inactive, TRPC6 activator inactive, TRPC6 inhibitor inactive, TRPC4 PAM inactive and TRPC4 agonist inactive.
`Cc1ccc(O)c(C(=O)c2cc(C#N)c(=O)n(-c3nccs3)c2)c1` gave TRPC4 inh inactive, TRPC6 activator 31*, TRPC6 inhibitor inactive, TRPC4 PAM inactive, TRPC4 agonist inactive, HEK293 MPD ctr-2 435%*, HEK293 MPD ctr 2-2 inactive, TRPC4/MOR mod 164%*, TRPC4/MOR inh 2 58%*, TRPC6 block conf inactive and TRPC6 act conf 86%*.
For COCCCC/C(=N\OCCN)c1ccc(C(F)(F)F)cc1 the results were TRPC4 inh inactive, TRPC6 activator inactive, TRPC6 inhibitor -5*!, TRPC4 PAM inactive, TRPC4 agonist inactive, HEK293 MPD ctr-2 inactive, HEK293 MPD ctr 2-2 inactive, TRPC4/MOR mod 12%*, TRPC4/MOR inh 2 48%*, TRPC6 block conf 43%* and TRPC6 act conf inactive.
For COc1ccc(S(=O)(=O)N2CCN(C(=O)c3cccc(Cl)c3)CC2)cc1 the results were TRPC4 inh inactive, TRPC6 activator inactive, TRPC6 inhibitor -5.6*, TRPC4 PAM inactive, TRPC4 agonist inactive, HEK293 MPD ctr-2 inactive, HEK293 MPD ctr 2-2 inactive, TRPC4/MOR mod 12%*, TRPC4/MOR inh 2 inactive and TRPC6 block conf 56%*.
CCN(CC)c1ccc(/C=C(/C#N)C(=O)NCc2ccccc2)o1 was read as TRPC4 inh inactive, TRPC6 activator 19*, TRPC6 inhibitor inactive, TRPC4 PAM inactive, TRPC4 agonist inactive, HEK293 MPD ctr-2 590%*, HEK293 MPD ctr 2-2 inactive, TRPC4/MOR mod 183%*, TRPC4/MOR inh 2 inactive, TRPC6 block conf inactive and TRPC6 act conf 132%*.
Screening O=C1CCC(C(=O)O)(c2ccccc2)C1 (configuration not stated) returned TRPC4 inh inactive, TRPC6 activator inactive, TRPC6 inhibitor -5.1*, TRPC4 PAM inactive, TRPC4 agonist inactive, HEK293 MPD ctr-2 inactive, HEK293 MPD ctr 2-2 inactive, TRPC4/MOR mod inactive, TRPC4/MOR inh 2 inactive, TRPC6 block conf inactive and TRPC6 act conf inactive.
CCOC(=O)c1ccc(NS(=O)(=O)c2c(N)n(C)c(=O)n(C)c2=O)cc1 was read as TRPC4 inh inactive, TRPC6 activator inactive, TRPC6 inhibitor inactive, TRPC4 PAM inactive and TRPC4 agonist inactive.
`Cc1ccc(S(=O)(=O)Nc2nc3ccc(S(C)(=O)=O)cc3s2)cc1` gave TRPC4 inh inactive, TRPC6 activator inactive, TRPC6 inhibitor inactive, TRPC4 PAM inactive and TRPC4 agonist inactive.
For O=C(O)c1cc(S(=O)(=O)Nc2ccc(OCc3ccccc3)cc2)ccc1Br the results were TRPC4 inh inactive, TRPC6 activator inactive, TRPC6 inhibitor inactive, TRPC4 PAM inactive and TRPC4 agonist inactive.
c1ccc(Cn2c(-c3ccccc3)c[n+]3c2SCCC3)cc1 was read as TRPC4 inh inactive, TRPC6 activator inactive, TRPC6 inhibitor -9.9*, TRPC4 PAM inactive, TRPC4 agonist inactive, TRPC4 sel inh 2 inactive, TRPC4 spec inactive, HEK293 MPD ctr 2-1 40%*, HEK293 MPD ctr-1 inactive, TRPC6 block conf 68%* and TRPC6 act conf inactive.
